Experimental data reported in ChEMBL document CHEMBL1149269, “Novel 2-(substituted phenyl)benzimidazole derivatives with potent activity against IgE, cytokines, and CD23 for the treatment of allergy and asthma” (J Med Chem, 2004).
The source made the active and inactive calls. No cut-off for these calls is given here.

How the values were obtained:
[1] = Ex vivo inhibition of IgE production in spleen cells from antigen sensitized BALB/c mouse; type: functional, cell-based
Method in brief: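 BALB/c mice immunized with DNP-KLH plus alum; spleens taken 2 weeks later and cultured with antigen, with or without drug. Antigen-specific IgE in supernatants quantified by ELISA against a standard curve of DNP-specific mouse monoclonal antibody.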

B-cell = experiment: Inhibition of IgE production in B lymphocytes from BALB/c mouse; type: functional, cell-based
Method in brief: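 B cells isolated from spleens of naive BALB/c mice, cultured 5 days with IL-4 (10 ng/mL) and anti-mouse CD40 antibody (100 ng/mL), with or without drug. IgE in supernatants quantified by ELISA against a standard curve of DNP-specific mouse monoclonal antibody.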

Mus musculus [2] = experiment: Oral bioavailability in mouse at 40 mg/kg, po relative to AVP-13358; type: ADME, organism-based; details: in vivo
[3] = Suppression of IL4 receptor alpha expression in IL4 and anti-CD40 antibody sensitized mouse splenocytes; details: Splenocyte
[4] = Suppression of CD23 expression in IL4 and anti-CD40 antibody sensitized mouse splenocytes; details: Splenocyte
T-cell [5] = experiment: Inhibition of IL4 production in conA and anti-CD3 antibody sensitized BALB/c mouse spleen T lymphocytes; type: functional, tissue-based
T-cell [6] = experiment: Inhibition of IFN-gamma production in conA and anti-CD3 antibody sensitized BALB/c mouse spleen T lymphocytes; type: functional, tissue-based
T-cell [7] = experiment: Inhibition of IL5 production in conA and anti-CD3 antibody sensitized BALB/c mouse spleen T lymphocytes; type: functional, tissue-based
T-cell [8] = experiment: Inhibition of IL13 production in conA and anti-CD3 antibody sensitized BALB/c mouse spleen T lymphocytes; type: functional, tissue-based
[9] = Suppression of CD23 expression in IL4 and anti-CD40 antibody sensitized CD14-positive human peripheral blood lymphocytes; details: Lymphocyte
Mus musculus [10] = experiment: Protection against allergic response in ovalbumin sensitized BALB/c mouse assessed as inhibition of airway hyper-responsiveness at 5 mg/kg, po twice daily; type: functional, organism-based; parameters: dose 5 mg/kg
Method in brief: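 Female BALB/c mice sensitized i.p. with 10 µg OVA in 4 mg alum. At 2 weeks, OVA aerosol (2% in PBS) 20 min on 2 consecutive days with oral dosing twice daily for 3 days. 2 weeks later, OVA aerosol on 4 consecutive days with the same dosing. PBS-nebulized controls. Airway response to rising methacholine measured by whole-body plethysmography 1 day later.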

SMILES | IC50 [1] | IC50 (B-cell) | Relative Bioavailability (Mus musculus [2]) | further results
O=C(Nc1ccccn1)c1ccc2[nH]c(-c3ccc(NC(=O)C45C[C@@H]6C[C@H](C4)[C@@H](O)[C@@H](C6)C5)cc3)nc2c1 | 1 nM | 8 nM | < 0.1 | 
O=C(NC12CC3CC(CC(C3)C1)C2)c1ccc2[nH]c(-c3ccc(NC(=O)C45CC6CC(CC(C6)C4)C5)cc3)nc2c1 | 1 nM | 2 nM | < 0.1 | 
CC(=O)OC12CC3CC(C1)CC(C(=O)Nc1ccc(-c4nc5cc(C(=O)Nc6ccccn6)ccc5[nH]4)cc1)(C3)C2 | 1 nM | 5 nM | 0.35 | 
O=C(Nc1ccccn1)c1ccc2[nH]c(-c3ccc(NC(=O)C45CC6CC(C4)C(=O)C(C6)C5)cc3)nc2c1 | 10 nM | 40 nM | 0.5 | 
CC(=O)Nc1ccc(-c2nc3cc(C(=O)NC45CC6CC(CC(C6)C4)C5)ccc3[nH]2)cc1 | 25 nM | 90 nM | < 0.1 | 
O=C(Nc1ccccn1)c1ccc2[nH]c(-c3ccc(NC(=O)C45CC6CC(CC(C6)C4)C5)cc3)nc2c1 | 3 nM | 8 nM |  | IC50 [3]: 100 nM; IC50 [4]: 40 nM; IC50 (T-cell [5]): 30 nM; Activity (T-cell [6]): Active; IC50 (T-cell [7]): 30 nM; IC50 (T-cell [8]): 30 nM; IC50 [9]: 20 nM; Activity (Mus musculus [10]): Active
O=C(NC1CCCCC1)c1ccc2[nH]c(-c3ccc(NC(=O)C45CC6CC(CC(C6)C4)C5)cc3)nc2c1 | 2 nM | 7 nM | < 0.1 | 
O=C(Nc1ccc(-c2nc3cc(C(=O)NC45CC6CC(CC(C6)C4)C5)ccc3[nH]2)cc1)c1ccc(Cl)c(Cl)c1 | 0.4 nM | 2 nM | < 0.1 | 
O=C(Nc1ccccn1)c1ccc2[nH]c(-c3ccc(NC(=O)C45C[C@@H]6C[C@H](C4)[C@H](O)[C@@H](C6)C5)cc3)nc2c1 | 1 nM | 15 nM | < 0.1 | 
